In ChEMBL document CHEMBL4130602, “Rearranged Phloroglucinol-Monoterpenoid Adducts from Callistemon rigidus” (J Nat Prod, 2018):

system: RAW264.7; assay: Antiinflammatory activity in mouse RAW264.7 cells assessed as inhibition of LPS-induced nitric oxide production pretreated for 1 hr followed by LPS stimulation measured after 24 hrs by griess assay; assay type: functional, cell-based
How it was run: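 Compound added 1 h before lipopolysaccharide, then 24 h incubation. Culture supernatant mixed with Griess reagent, 10 min at room temperature; absorbance read at 550 nm, nitrite quantified from NaNO2 standard curve. Run in triplicate.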

Compound	IC50
CC[C@H](C)C(=O)c1c(O)cc(OC)c2c1O[C@@]1(C)[C@@H]2C[C@H](C(C)C)[C@H]1C=O	15.3 µM
COc1cc(O)c(C(=O)CC(C)C)c2c1[C@@H]1C[C@H](C(C)C)C=C[C@]1(C)O2	> 50 µM
COc1cc(O)c(C(=O)C(C)C)c2c1[C@H]1C[C@H](C(C)C)[C@H]3O[C@H]3[C@@]1(C)O2	> 50 µM
CC[C@H](C)C(=O)c1c(O)cc(OC)c2c1O[C@@]1(C)[C@@H]2C[C@H](C(C)C)[C@H]2O[C@H]21	> 50 µM
CC[C@H](C)C(=O)c1c(O)cc(OC)c2c1O[C@]1(C)C=C[C@@H](C(C)C)C[C@H]21	> 50 µM
COc1cc(O)c(C(=O)C(C)C)c2c1[C@@H]1[C@@H](C(C)C)CC=C(C)[C@@H]1O2	> 50 µM
COc1cc(O)c(C(=O)C(C)C)c2c1[C@H]1C[C@H](C(C)C)C=C[C@@]1(C)O2	> 50 µM
COc1cc(O)c(C(=O)CC(C)C)c2c1[C@H]1C[C@H](C(C)C)C=C[C@@]1(C)O2	> 50 µM
COc1cc(O)c(C(=O)C(C)C)c2c1[C@H]1C[C@H](C(C)C)[C@@H](C=O)[C@@]1(C)O2	17.7 µM
COc1ccc2c(c1)c(CC(=O)O)c(C)n2C(=O)c1ccc(Cl)cc1 [INDOMETHACIN]	21.1 µM
